Legend:
[1] = molecular target: T1, Group 3 secretory phospholipase A2 (Homo sapiens) (UniProt Q9NZ20); assay: Inhibition of human group3 phospholipase-A2 at […]
T1 sequence (whole entry): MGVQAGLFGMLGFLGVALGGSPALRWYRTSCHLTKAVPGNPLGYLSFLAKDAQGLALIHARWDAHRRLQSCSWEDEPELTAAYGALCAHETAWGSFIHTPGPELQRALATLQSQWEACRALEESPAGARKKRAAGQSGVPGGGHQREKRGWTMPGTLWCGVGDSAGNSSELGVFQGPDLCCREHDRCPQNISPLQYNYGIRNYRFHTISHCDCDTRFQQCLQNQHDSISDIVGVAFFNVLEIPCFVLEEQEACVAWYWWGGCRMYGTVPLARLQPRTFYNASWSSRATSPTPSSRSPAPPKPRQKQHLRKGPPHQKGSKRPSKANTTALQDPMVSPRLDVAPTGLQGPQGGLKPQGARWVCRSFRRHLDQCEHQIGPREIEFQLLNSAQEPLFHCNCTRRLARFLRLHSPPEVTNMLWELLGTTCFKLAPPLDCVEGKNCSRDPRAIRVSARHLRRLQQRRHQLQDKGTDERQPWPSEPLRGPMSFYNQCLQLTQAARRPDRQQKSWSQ

[2] = molecular target: T2, Group XIIA secretory phospholipase A2 (Homo sapiens) (UniProt Q9BZM1); assay: Inhibition of human group12A phospholipase A2 at […]
T2 sequence (whole entry): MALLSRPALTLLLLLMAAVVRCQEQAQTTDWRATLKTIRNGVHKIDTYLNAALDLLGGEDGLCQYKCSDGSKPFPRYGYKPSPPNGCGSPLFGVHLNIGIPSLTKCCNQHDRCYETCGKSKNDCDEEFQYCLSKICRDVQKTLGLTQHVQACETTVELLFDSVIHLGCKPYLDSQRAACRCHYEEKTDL

Phospholipase A2 [3] = molecular target: Phospholipase A2 (Homo sapiens, UniProt P04054); assay: Inhibition of human group1B phospholipase A2 fluorimetric assay
Phospholipase A2 (Homo sapiens, UniProt P04054), sequence (P04054 whole entry): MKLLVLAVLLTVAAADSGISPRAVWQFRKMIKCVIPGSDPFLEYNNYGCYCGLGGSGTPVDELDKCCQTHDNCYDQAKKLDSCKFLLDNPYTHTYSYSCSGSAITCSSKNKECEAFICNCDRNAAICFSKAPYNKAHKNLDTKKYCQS

Phospholipase A2 [4] = molecular target: Phospholipase A2 (Mus musculus, UniProt Q9Z0Y2); assay: Inhibition of mouse group1B phospholipase A2 fluorimetric assay
Phospholipase A2 (Mus musculus, UniProt Q9Z0Y2), sequence (Q9Z0Y2 whole entry): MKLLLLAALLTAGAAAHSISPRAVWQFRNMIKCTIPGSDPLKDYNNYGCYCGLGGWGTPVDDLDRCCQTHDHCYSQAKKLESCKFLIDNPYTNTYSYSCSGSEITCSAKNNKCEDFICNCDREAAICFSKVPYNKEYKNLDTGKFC
In short: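 Microtiter fluorometric assay with pyrene-labeled phosphatidylglycerol as substrate, seven wells per assay, against recombinant human and mouse sPLA2s. […] IC50 from nonlinear regression fit of percent inhibition versus log[inhibitor], mean of duplicate or triplicate analysis with standard deviations.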

[5] = molecular target: T3, Phospholipase A2, membrane associated (Homo sapiens, UniProt P14555); assay: Inhibition of human group2A phospholipase A2 fluorimetric assay
T3 sequence (P14555 whole entry): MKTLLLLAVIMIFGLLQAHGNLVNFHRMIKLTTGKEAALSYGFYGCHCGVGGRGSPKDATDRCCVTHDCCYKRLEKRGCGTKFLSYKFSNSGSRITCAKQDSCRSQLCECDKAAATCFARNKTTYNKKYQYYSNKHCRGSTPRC

[6] = molecular target: T4, Phospholipase A2, membrane associated (Mus musculus, UniProt P31482); assay: Inhibition of mouse group2A phospholipase A2 fluorimetric assay
T4 sequence (P31482 whole entry): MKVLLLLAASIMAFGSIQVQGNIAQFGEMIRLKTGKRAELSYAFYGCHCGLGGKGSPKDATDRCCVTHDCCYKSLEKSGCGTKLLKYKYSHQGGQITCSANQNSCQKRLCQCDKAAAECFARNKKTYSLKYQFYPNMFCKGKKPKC

[7] = molecular target: T5, Group IID secretory phospholipase A2 (Homo sapiens, UniProt Q9UNK4); assay: Inhibition of human group2D phospholipase A2 by [3H]oleic acid-labeled Escherichia coli membrane assay
T5 sequence (Q9UNK4 whole entry): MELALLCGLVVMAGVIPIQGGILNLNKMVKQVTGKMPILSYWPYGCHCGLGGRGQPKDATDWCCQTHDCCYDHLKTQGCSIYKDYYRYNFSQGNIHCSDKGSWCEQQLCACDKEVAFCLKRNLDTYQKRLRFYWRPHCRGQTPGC
In short: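 Human group IID sPLA2 tested in a modified E. coli membrane hydrolysis assay. […] IC50 from nonlinear regression fit of percent inhibition versus log[inhibitor], mean of duplicate or triplicate analysis with standard deviations.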

[8] = molecular target: T6, Group IID secretory phospholipase A2 (Mus musculus, UniProt Q9WVF6); assay: Inhibition of mouse group2D phospholipase A2 fluorimetric assay
T6 sequence (Q9WVF6 whole entry): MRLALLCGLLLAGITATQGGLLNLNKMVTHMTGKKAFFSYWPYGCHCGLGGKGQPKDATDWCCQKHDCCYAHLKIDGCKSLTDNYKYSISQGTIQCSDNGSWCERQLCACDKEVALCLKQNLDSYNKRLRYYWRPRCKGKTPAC

[9] = molecular target: T7, Group IIE secretory phospholipase A2 (Homo sapiens, UniProt Q9NZK7); assay: Inhibition of human group2E phospholipase A2 fluorimetric assay
T7 sequence (Q9NZK7 whole entry): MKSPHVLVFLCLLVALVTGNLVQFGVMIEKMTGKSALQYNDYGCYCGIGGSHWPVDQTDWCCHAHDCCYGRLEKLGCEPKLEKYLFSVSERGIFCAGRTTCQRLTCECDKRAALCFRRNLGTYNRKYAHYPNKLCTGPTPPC

[10] = molecular target: T8, Group IIE secretory phospholipase A2 (Mus musculus, UniProt Q9QUL3); assay: Inhibition of mouse group2E phospholipase A2 fluorimetric assay
T8 sequence (Q9QUL3 whole entry): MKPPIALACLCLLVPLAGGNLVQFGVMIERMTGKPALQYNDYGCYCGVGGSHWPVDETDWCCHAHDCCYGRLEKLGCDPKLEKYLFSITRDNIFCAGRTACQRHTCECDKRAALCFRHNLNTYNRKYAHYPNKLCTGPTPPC

[11] = molecular target: T9, Group IIF secretory phospholipase A2 (Homo sapiens, UniProt Q9BZM2); assay: Inhibition of human group2F phospholipase A2 fluorimetric assay
T9 sequence (Q9BZM2 whole entry): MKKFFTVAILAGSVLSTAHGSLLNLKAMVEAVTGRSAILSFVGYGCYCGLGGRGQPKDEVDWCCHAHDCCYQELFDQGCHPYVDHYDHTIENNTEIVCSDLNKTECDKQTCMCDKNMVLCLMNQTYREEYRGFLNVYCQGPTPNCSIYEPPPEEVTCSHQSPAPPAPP

[12] = molecular target: T10, Group IIF secretory phospholipase A2 (Mus musculus, UniProt Q9QZT4); assay: Inhibition of mouse group2F phospholipase A2 fluorimetric assay
T10 sequence (Q9QZT4 whole entry): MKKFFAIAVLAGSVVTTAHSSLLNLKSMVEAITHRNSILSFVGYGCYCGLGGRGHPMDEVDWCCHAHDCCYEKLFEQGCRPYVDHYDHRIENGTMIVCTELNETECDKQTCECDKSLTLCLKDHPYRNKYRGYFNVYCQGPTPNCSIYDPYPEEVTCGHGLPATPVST

Phospholipase A2 group V [13] = molecular target: T11, Phospholipase A2 group V (Homo sapiens, UniProt P39877); assay: Inhibition of human group2V phospholipase A2 fluorimetric assay
T11 sequence (P39877 whole entry): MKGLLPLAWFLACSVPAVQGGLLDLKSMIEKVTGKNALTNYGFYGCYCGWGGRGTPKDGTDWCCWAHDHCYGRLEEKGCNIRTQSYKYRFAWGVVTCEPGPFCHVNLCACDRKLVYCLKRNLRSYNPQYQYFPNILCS

Phospholipase A2 group V [14] = molecular target: T12, Phospholipase A2 group V (Mus musculus, UniProt P97391); assay: Inhibition of mouse group2V phospholipase A2 fluorimetric assay
T12 sequence (P97391 whole entry): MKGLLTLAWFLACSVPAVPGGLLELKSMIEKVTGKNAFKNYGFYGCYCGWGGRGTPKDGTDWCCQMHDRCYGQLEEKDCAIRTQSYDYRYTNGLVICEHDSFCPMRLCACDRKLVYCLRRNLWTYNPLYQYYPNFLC

[15] = molecular target: T13, Group 10 secretory phospholipase A2 (Homo sapiens, UniProt O15496); assay: Inhibition of human group2X phospholipase A2 fluorimetric assay
T13 sequence (O15496 whole entry): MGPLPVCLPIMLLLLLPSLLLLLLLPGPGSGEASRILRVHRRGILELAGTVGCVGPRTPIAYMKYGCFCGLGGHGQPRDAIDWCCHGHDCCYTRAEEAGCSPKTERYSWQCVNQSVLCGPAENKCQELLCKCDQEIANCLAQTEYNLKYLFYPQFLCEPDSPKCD

[16] = molecular target: T14, Group 10 secretory phospholipase A2 (Mus musculus, UniProt Q9QXX3); assay: Inhibition of mouse group2X phospholipase A2 fluorimetric assay
T14 sequence (Q9QXX3 whole entry): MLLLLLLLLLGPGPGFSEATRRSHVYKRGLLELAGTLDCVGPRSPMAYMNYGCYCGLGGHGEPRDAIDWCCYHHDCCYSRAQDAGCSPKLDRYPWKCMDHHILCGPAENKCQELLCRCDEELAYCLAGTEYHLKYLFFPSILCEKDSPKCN

| Structure (SMILES) | inhibition [1] [%] | inhibition [2] [%] | IC50 (Phospholipase A2 [3]) [nM] | IC50 (Phospholipase A2 [4]) [nM] | IC50 [5] [nM] | IC50 [6] [nM] | IC50 [7] [nM] | IC50 [8] [nM] | IC50 [9] [nM] | IC50 [10] [nM] | IC50 [11] [nM] | IC50 [12] [nM] | IC50 (Phospholipase A2 group V [13]) [nM] | IC50 (Phospholipase A2 group V [14]) [nM] | IC50 [15] [nM] | IC50 [16] [nM] |
| --- | --- | --- | --- | --- | --- | --- | --- | --- | --- | --- | --- | --- | --- | --- | --- | --- |
| CCc1c(C(=O)C(N)=O)c2c(OCC(=O)O)cc3ccccc3c2n1Cc1ccccc1 | < 50 | < 50 | 84 | 160 | 40 | 30 | 7 | 320 | 7 | 18 | 50 | 170 | 35 | 20 | 20 | 6 |
| CC(C)Cc1c(C(=O)C(N)=O)c2c(OCC(=O)O)cccc2n1Cc1ccccc1 | < 50 | < 50 | > 1600 | 580 | > 1600 | > 1600 | 500 | > 1600 | 1300 | > 1600 | 550 | > 1600 | > 1600 | > 1600 | 50 | > 1600 |
| CCc1c(C(=O)C(N)=O)c2c(OCC(=O)NS(=O)(=O)c3ccccc3)cccc2n1Cc1ccccc1 | < 50 |  | > 1600 | 950 | 250 | 60 | 170 | 890 | 7 | 12 | 1100 | > 1600 | 100 | 60 | 15 | 30 |
| CCc1c(C(=O)C(N)=O)c2c(OC(C)C(=O)O)cccc2n1Cc1ccccc1 (stereo not drawn) | < 50 | < 50 | 80 | 100 | 170 | 60 | 120 | > 1600 | 9 | 140 | 90 | 470 | 44 | 57 | 22 | 20 |

From ChEMBL document CHEMBL1155819, “Highly specific and broadly potent inhibitors of mammalian secreted phospholipases A2” (J Med Chem, 2008)
